The source of these data is ChEMBL document CHEMBL1154468, “Synthesis and evaluation of fluoroquinolone derivatives as substrate-based inhibitors of bacterial efflux pumps” (2008).

In assay [1] the target is T1, Quinolone resistance protein NorA (Staphylococcus aureus) (UniProt P0A0J7).
T1 sequence (whole entry): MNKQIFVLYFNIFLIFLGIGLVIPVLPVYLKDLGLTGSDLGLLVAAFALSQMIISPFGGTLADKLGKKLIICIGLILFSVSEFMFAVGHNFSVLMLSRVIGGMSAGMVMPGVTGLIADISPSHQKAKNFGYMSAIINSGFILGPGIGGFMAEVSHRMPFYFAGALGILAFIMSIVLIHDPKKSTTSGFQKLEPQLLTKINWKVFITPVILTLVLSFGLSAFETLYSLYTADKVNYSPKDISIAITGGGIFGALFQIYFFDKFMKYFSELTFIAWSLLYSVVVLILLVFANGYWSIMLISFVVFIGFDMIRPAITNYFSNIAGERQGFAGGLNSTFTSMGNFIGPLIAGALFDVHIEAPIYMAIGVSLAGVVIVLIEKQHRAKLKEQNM
Description: Inhibition of NorA efflux pump in Staphylococcus aureus K2361 assessed as reduction of ethidium bromide efflux at 0.5 uM […].

Assay [2] concerns Staphylococcus aureus. The experiment in a line: Antibacterial activity against Staphylococcus aureus K1758-A overexpressing mepA by broth microdilution technique. The assay is classed as functional. An outline of the steps: (§1)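 S. aureus K1758-P is the susceptible control for K1758-A, a K1758-background strain carrying a constructed plasmid for mepA overexpression. MIC was determined on both.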
(In broth dilution the organism is exposed to a series of concentrations in liquid medium.)

Assay [3] concerns Staphylococcus aureus. The experiment in a line: Antibacterial activity against Staphylococcus aureus K1758-P by broth microdilution technique. Format: functional. The gist of the method:
as §1

The test system of assay [4] is Staphylococcus aureus. Description: Antibacterial activity against Staphylococcus aureus K2361 overexpressing norA by broth microdilution technique. The assay is classed as functional. The gist of the method: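 MIC assessed on norA-overexpressing S. aureus K2361, paired with K1902 as its susceptible control.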
Assay [5] relates to Staphylococcus aureus. The experiment in a line: Antibacterial activity against Staphylococcus aureus K1902 by broth microdilution technique. The assay is classed as functional.
Assay [6] relates to Pseudomonas aeruginosa. The experiment in a line: Antibacterial activity against Pseudomonas aeruginosa K1536 overexpressing mexCD by broth microdilution technique. Format: functional. The gist of the method:
(§2)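 MIC tested on P. aeruginosa PAO1, the susceptible control, and on its derivatives OCR1 (mexAB overexpresser) and K1536 (mexCD overexpresser).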

The subject of assay [7] is Pseudomonas aeruginosa. Description: Antibacterial activity against Pseudomonas aeruginosa OCR1 overexpressing mexAB by broth microdilution technique. Format: functional. The gist of the method:
as §2

The subject of assay [8] is Pseudomonas aeruginosa. The experiment in a line: Antibacterial activity against Pseudomonas aeruginosa PAO1 by broth microdilution technique. The assay is classed as functional. An outline of the steps: as §2
Assay [9] concerns Escherichia coli. Description: Antibacterial activity against Escherichia coli AG102 overexpressing acrAB by broth microdilution technique. The assay is classed as functional. An outline of the steps: (§3)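 MIC determined against E. coli AG102, an acrAB overexpresser, alongside its susceptible parental control AG100.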
Assay [10] relates to Escherichia coli. The experiment in a line: Antibacterial activity against Escherichia coli AG100 by broth microdilution technique. The assay is classed as functional. An outline of the steps: as §3
Assay [11] deals with Staphylococcus aureus. The experiment in a line: Antibacterial activity against ciprofloxacin-resistant Staphylococcus aureus at > 100 ug/ml by broth microdilution technique. The assay is classed as functional, organism-based.
The target in assay [12] is T1, Quinolone resistance protein NorA (Staphylococcus aureus). Description: Inhibition of NorA efflux pump in Staphylococcus aureus K2361 assessed as reduction of ethidium bromide efflux for 5 mins.
Assay [13] deals with Staphylococcus aureus. Description: Inhibition of MepA efflux pump in Staphylococcus aureus […] assessed as reduction of ethidium bromide efflux for 5 mins.
For assay [14], the system named is Staphylococcus aureus. Description: Inhibition of MepA efflux pump in Staphylococcus aureus K2361 assessed as reduction of ethidium bromide efflux at 30 uM for 5 mins. The settings on record: in the assay text read “K1758-A” for “K2361”.
The target in assay [15] is T1, Quinolone resistance protein NorA (Staphylococcus aureus). The settings on record: 30 uM.
For assay [16], the system named is Staphylococcus aureus. The experiment in a line: Inhibition of MepA efflux pump in Staphylococcus aureus K2361 assessed as reduction of ethidium bromide efflux at 10 uM for 5 mins. The settings on record: in the assay text read “K1758-A” for “K2361”.
The subject of assay [17] is Staphylococcus aureus. The experiment in a line: Inhibition of MepA efflux pump in Staphylococcus aureus K2361 assessed as reduction of ethidium bromide efflux at 2 uM for 5 mins. The settings on record: in the assay text read “K1758-A” for “K2361”.
For assay [18], the system named is Staphylococcus aureus. The experiment in a line: Inhibition of MepA efflux pump in Staphylococcus aureus K2361 assessed as reduction of ethidium bromide efflux at 0.5 uM […]. The settings on record: in the assay text read “K1758-A” for “K2361”.
The target of assay [19] is T1, Quinolone resistance protein NorA (Staphylococcus aureus). The experiment in a line: Inhibition of NorA efflux pump in Staphylococcus aureus K2361 assessed as reduction of ethidium bromide efflux at 10 uM for 5 mins.
For assay [20] the target is unchanged. Description: Inhibition of NorA efflux pump in Staphylococcus aureus K2361 assessed as reduction of ethidium bromide efflux at 2 uM for 5 mins.

SMILES strings stand for the structures. ≈ marks a conversion by molar mass, not a printed value. Calls of active or inactive are those of the source. The rule behind the calls is not given here.

As usually defined, the inhibition is the relative decrease from the control value, in per cent. Consider `O=C(Nc1ccccc1)Nc1ccccc1`, for which the inhibition in assay [1] came to 20%.

Regarding `NCc1ccc(NC(=O)Nc2ccc(Cl)cc2)cc1`, the inhibition in assay [1] came to 20%.

As a reminder, the MIC is the least concentration at which growth counts as inhibited. On to `O=C(Nc1ccccc1)Nc1ccc(CN2CCN(c3cc4c(cc3F)c(=O)c(C(=O)O)cn4C3CC3)CC2)cc1`, for which the MIC in the assay on Staphylococcus aureus [2] was determined as 0.63 µg/mL (≈ 1.13 µM); against Staphylococcus aureus [3], 0.63 µg/mL (≈ 1.13 µM); in the assay with Staphylococcus aureus [4], 1.25 µg/mL (≈ 2.25 µM); against Staphylococcus aureus [5], 0.31 µg/mL (≈ 0.558 µM); in the assay on Pseudomonas aeruginosa [6], 50 µg/mL (≈ 90 µM); with Pseudomonas aeruginosa [7] it was 50 µg/mL (≈ 90 µM). In addition, the MIC amounted to 50 µg/mL (≈ 90 µM) in the assay with Pseudomonas aeruginosa [8], 10 µg/mL (≈ 18 µM) in the assay with Escherichia coli [9] and 5 µg/mL (≈ 9 µM) in the assay on Escherichia coli [10]. The outcome (with Staphylococcus aureus [11]; in [12]; with Staphylococcus aureus [13]) was inactive.

For `COC(=O)[C@H]1[C@H]2C[C@@H]3c4[nH]c5cc(OC)ccc5c4CCN3C[C@H]2C[C@@H](OC(=O)c2cc(OC)c(OC)c(OC)c2)[C@@H]1OC`, the inhibition with Staphylococcus aureus [14] was found to be 32%; in assay [15], 81%.

Consider `NCc1ccc(NC(=O)Nc2ccccc2)cc1`, for which the inhibition in assay [1] is 20%.

As for `NCCC[C@@H](NC(=O)[C@@H](N)Cc1ccccc1)C(=O)N1CCN(c2cc3c(cc2F)c(=O)c(C(=O)O)cn3C2CC2)CC1`, the MIC was > 10 µg/mL against Staphylococcus aureus [2]; 10 µg/mL (≈ 16.9 µM) in the assay on Staphylococcus aureus [3]; > 10 µg/mL against Staphylococcus aureus [4]; 10 µg/mL (≈ 16.9 µM) in the assay on Staphylococcus aureus [5]; 50 µg/mL (≈ 84.4 µM) against Pseudomonas aeruginosa [6]; 50 µg/mL (≈ 84.4 µM) against Pseudomonas aeruginosa [7]. Moreover, the MIC against Pseudomonas aeruginosa [8] was 50 µg/mL (≈ 84.4 µM); against Escherichia coli [9], 10 µg/mL (≈ 16.9 µM); in the assay on Escherichia coli [10] it was 10 µg/mL (≈ 16.9 µM).

For the compound `CC1COc2c(N3CCN(C)CC3)c(F)cc3c(=O)c(C(=O)O)cn1c23` (stereo not given) [OFLOXACIN], the minimal inhibitory concentration (MIC) against Staphylococcus aureus [2] was found to be 1.25 µg/mL (≈ 3.46 µM); against Staphylococcus aureus [3], 0.63 µg/mL (≈ 1.74 µM); in the assay on Staphylococcus aureus [4], 2.5 µg/mL (≈ 6.92 µM); with Staphylococcus aureus [5], 0.63 µg/mL (≈ 1.74 µM); with Pseudomonas aeruginosa [6], 6.25 µg/mL (≈ 17.3 µM); in the assay with Pseudomonas aeruginosa [7], 6.25 µg/mL (≈ 17.3 µM). For the same compound, the minimum inhibitory concentration (MIC) in the assay on Pseudomonas aeruginosa [8] was determined as 1.25 µg/mL (≈ 3.46 µM); against Escherichia coli [9], 0.16 µg/mL (≈ 0.443 µM); with Escherichia coli [10] it was 0.08 µg/mL (≈ 0.221 µM).

As to `CC1COc2c(NCc3ccc(NC(=O)Nc4ccccc4)cc3)c(F)cc3c(=O)c(C(=O)O)cn1c23` (stereo not given), the inhibition in the assay with Staphylococcus aureus [16] turned out to be 84.1%; with Staphylococcus aureus [17], 65.9%; in the assay with Staphylococcus aureus [18], 53.4%; in assay [19] it was 96.4%; in assay [20], 85.6%; in assay [1] it was 73.6%. The MIC against Staphylococcus aureus [3] is > 100 µg/mL; in the assay with Staphylococcus aureus [4] it was 100 µg/mL (≈ 199 µM); in the assay on Staphylococcus aureus [5] it was > 100 µg/mL; in the assay with Pseudomonas aeruginosa [6], 100 µg/mL (≈ 199 µM); with Pseudomonas aeruginosa [7], 50 µg/mL (≈ 99.5 µM); in the assay on Pseudomonas aeruginosa [8] it was 50 µg/mL (≈ 99.5 µM). Moreover, the MIC against Escherichia coli [9] and in the assay with Escherichia coli [10] was 10 µg/mL (≈ 19.9 µM) in each case.

In the case of `O=C(O)c1cn(C2CC2)c2cc(N3CCNCC3)c(F)cc2c1=O` [CIPROFLOXACIN], the MIC in the assay with Staphylococcus aureus [2] worked out at 0.63 µg/mL (≈ 1.9 µM); against Staphylococcus aureus [3] it was 0.16 µg/mL (≈ 0.483 µM); with Staphylococcus aureus [4] it was 2.5 µg/mL (≈ 7.54 µM); with Staphylococcus aureus [5], 0.16 µg/mL (≈ 0.483 µM); with Pseudomonas aeruginosa [6], 0.78 µg/mL (≈ 2.35 µM); in the assay with Pseudomonas aeruginosa [7] it was 0.78 µg/mL (≈ 2.35 µM). The minimal inhibitory concentration (MIC) was 0.16 µg/mL (≈ 0.483 µM) with Pseudomonas aeruginosa [8], 0.04 µg/mL (≈ 0.121 µM) against Escherichia coli [9] and ≤ 0.019 µg/mL with Escherichia coli [10].

As for `NCCC[C@H](N)C(=O)N[C@@H](Cc1ccccc1)C(=O)N1CCN(c2cc3c(cc2F)c(=O)c(C(=O)O)cn3C2CC2)CC1`, the MIC is > 10 µg/mL in the assay on Staphylococcus aureus [3]; > 10 µg/mL against Staphylococcus aureus [5]; 50 µg/mL (≈ 84.4 µM) in the assay with Pseudomonas aeruginosa [6]; 50 µg/mL (≈ 84.4 µM) in the assay on Pseudomonas aeruginosa [7]; 50 µg/mL (≈ 84.4 µM) in the assay on Pseudomonas aeruginosa [8]; 10 µg/mL (≈ 16.9 µM) in the assay on Escherichia coli [9]. In addition, in the assay with Escherichia coli [10], the minimum inhibitory concentration (MIC) came out at 10 µg/mL (≈ 16.9 µM).
